Experimental findings from ChEMBL document CHEMBL4043181, “A new chemotype inhibitor for the human organic cation transporter 3 (hOCT3)” (Bioorg Med Chem Lett, 2017) are described below.

A value given as a limit tells only on which side of the number the result lay.

In data set [1] the target is T1, Solute carrier family 22 member 3 (Homo sapiens, UniProt O75751).
T1 sequence (O75751 whole entry): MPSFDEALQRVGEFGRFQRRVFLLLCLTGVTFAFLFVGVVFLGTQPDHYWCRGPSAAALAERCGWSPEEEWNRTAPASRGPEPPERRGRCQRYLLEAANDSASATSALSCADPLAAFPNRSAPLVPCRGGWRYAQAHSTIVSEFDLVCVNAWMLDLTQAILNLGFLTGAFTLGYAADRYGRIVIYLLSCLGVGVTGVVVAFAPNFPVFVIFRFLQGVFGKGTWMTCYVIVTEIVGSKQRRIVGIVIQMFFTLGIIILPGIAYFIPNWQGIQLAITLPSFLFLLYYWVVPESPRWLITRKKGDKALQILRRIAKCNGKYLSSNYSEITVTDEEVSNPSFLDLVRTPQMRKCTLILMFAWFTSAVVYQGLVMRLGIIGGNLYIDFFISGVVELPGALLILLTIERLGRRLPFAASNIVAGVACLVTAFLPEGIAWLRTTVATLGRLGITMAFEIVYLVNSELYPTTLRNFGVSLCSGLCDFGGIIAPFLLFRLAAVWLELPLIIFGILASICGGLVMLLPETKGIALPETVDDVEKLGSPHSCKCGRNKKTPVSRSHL
The data set can be described thus: Inhibition of human OCT3 expressed in HEK293 cells assessed as decrease in uptake of substrate [3H]MPP+ after 1 min by liquid scintillation counting method. It counts as cell-based. The procedure, abridged:
(§1)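 Stably transfected HEK293 cells expressing hOCT1, hOCT2 or hOCT3; 1 min uptake of [3H]MPP+ (1 μM) measured across inhibitor concentrations 10^-8 to 10^-2.5 M. Signal corrected for nonspecific background in empty-vector control cells; data as mean ± SD; IC50 obtained by nonlinear regression.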

Data set [2] deals with T2, Solute carrier family 22 member 1 (Homo sapiens, UniProt O15245).
T2 sequence (O15245 whole entry): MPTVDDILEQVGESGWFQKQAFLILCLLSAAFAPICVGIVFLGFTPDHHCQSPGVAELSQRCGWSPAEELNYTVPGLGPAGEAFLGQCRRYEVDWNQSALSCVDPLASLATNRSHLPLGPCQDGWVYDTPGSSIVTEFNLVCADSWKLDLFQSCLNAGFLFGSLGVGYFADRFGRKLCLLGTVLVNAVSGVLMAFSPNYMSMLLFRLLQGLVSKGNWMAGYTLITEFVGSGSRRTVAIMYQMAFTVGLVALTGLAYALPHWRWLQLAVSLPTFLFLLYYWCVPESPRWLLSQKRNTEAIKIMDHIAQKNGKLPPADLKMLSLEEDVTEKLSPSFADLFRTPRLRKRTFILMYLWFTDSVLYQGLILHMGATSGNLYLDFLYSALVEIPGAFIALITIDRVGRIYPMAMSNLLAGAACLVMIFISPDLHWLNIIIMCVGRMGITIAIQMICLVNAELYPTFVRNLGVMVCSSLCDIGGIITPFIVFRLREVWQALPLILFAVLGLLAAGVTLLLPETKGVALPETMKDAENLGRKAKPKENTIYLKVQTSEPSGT
As to the kind of experiment: Inhibition of human OCT1 expressed in HEK293 cells assessed as decrease in uptake of substrate [3H]MPP+ after 1 min by liquid scintillation counting method. It is filed as cell-based. Put shortly:
as §1

Data set [3] concerns the target T3, Solute carrier family 22 member 2 (Homo sapiens, UniProt O15244).
T3 sequence (O15244 whole entry): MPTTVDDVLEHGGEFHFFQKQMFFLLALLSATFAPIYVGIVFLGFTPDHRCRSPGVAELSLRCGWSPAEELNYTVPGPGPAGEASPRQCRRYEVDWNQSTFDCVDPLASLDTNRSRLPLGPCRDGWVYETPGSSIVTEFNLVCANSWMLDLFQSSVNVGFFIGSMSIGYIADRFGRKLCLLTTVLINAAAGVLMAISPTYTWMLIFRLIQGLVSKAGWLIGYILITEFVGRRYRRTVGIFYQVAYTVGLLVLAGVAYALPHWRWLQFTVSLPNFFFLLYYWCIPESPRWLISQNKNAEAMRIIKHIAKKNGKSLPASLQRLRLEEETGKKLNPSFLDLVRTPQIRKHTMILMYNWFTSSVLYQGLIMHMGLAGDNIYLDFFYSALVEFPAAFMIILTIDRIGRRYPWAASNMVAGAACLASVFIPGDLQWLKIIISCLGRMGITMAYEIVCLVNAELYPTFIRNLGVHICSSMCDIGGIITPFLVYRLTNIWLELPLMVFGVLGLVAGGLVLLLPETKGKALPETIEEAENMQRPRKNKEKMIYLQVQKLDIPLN
The data set can be described thus: Inhibition of human OCT2 expressed in HEK293 cells assessed as decrease in uptake of substrate [3H]MPP+ after 1 min by liquid scintillation counting method. It is filed as cell-based. The procedure, abridged:
as §1

The species named for data set [4] is Homo sapiens. The data set can be described thus: Selectivity ratio of IC50 for human OCT2 expressed in HEK293 cells to IC50 for human OCT3 expressed in HEK293 cells. It is filed as cell-based.
The species entered for data set [5] is Homo sapiens. As to the kind of experiment: Selectivity ratio of IC50 for human OCT1 expressed in HEK293 cells to IC50 for human OCT3 expressed in HEK293 cells. It counts as cell-based.
Data set [6] has as its target T1, Solute carrier family 22 member 3. As to the kind of experiment: Competitive inhibition of human OCT3 expressed in HEK293 cells up to 10 uM in presence of varying concentration of MPP+ by Lineweaver-Burk plot analysis. It counts as cell-based. The procedure, abridged:
(§2)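 HEK293 cells stably expressing hOCT3; 1 min cellular accumulation of MPP+ (1-150 μM) with or without inhibitor at two concentrations. Uptake corrected for background in non-transporter-expressing control cells. Saturation curves fitted by nonlinear regression to a mixed-model inhibition equation to define mode of inhibition; Lineweaver-Burk transforms used for display.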

Data set [7] has the same target. As to the kind of experiment: Competitive inhibition of human OCT3 expressed in HEK293 cells in presence of varying concentration of MPP+ by Lineweaver-Burk plot analysis. It is filed as cell-based. Put shortly:
as §2

Data set [8] shares this target. As to the kind of experiment: Competitive inhibition of human OCT3 expressed in HEK293 cells up to 25 uM in presence of varying concentration of MPP+ by Lineweaver-Burk plot analysis. It counts as cell-based. The procedure, abridged: as §2
Data set [9] has the same target. As to the kind of experiment: Inhibition of OCT3 (unknown origin).

As for `NC(N)=Nc1cccc(Cl)c1`, the IC50 in data set [1] is 7.6 µM; in data set [2] it was 13.7 µM; in [3], 60.5 µM.

As for `N=C(N)Nc1ccc(Cc2ccccc2)cc1`, the Ratio IC50 in the data set listed under Homo sapiens [4] and in the data set filed under Homo sapiens [5] was below 5 each time. The IC50 stood at 452 µM in data set [1], 762 µM in [2] and 96.2 µM in data set [3].

In the case of `N=C(N)Nc1ccc(Br)cc1`, the Ratio IC50 in the data set filed under Homo sapiens [4] and in the data set listed under Homo sapiens [5] was below 5 in each case. In addition, the IC50 in data set [1] stood at 4.8 µM; in [2] it was 6.3 µM; in data set [3], 11.3 µM.

With `CC(C)(C)c1ccc(N=C(N)N)cc1`, the Ratio IC50 in the data set filed under Homo sapiens [4] and in the data set listed under Homo sapiens [5] was below 5 throughout. In data set [6], the “inhibition (INH)” value was “Active”. The IC50 is 2.2 µM in data set [1], 0.9 µM in data set [2] and 8.3 µM in [3].

For the compound `N=C(N)Nc1ccc(F)cc1`, the Ratio IC50 in the data set filed under Homo sapiens [4] and in the data set listed under Homo sapiens [5] was below 5 throughout. Besides, the IC50 stood at 27.8 µM in data set [1], 22.6 µM in data set [2] and 48.3 µM in [3].

Take `C=C[C@H]1C[N@@]2CC[C@H]1C[C@H]2[C@H](O)c1ccnc2ccc(OC)cc12` [QUININE]: the “inhibition (INH)” value in data set [7] is recorded as “Active”.

Take `Cc1ccc(NC(=N)N)cc1`: the Ratio IC50 in the data set filed under Homo sapiens [4] and in the data set listed under Homo sapiens [5] was below 5 throughout. The IC50 in [1] is 4.6 µM; in [2] it was 10 µM; in [3], 9.3 µM.

For `N=C(N)Nc1ccc(Cl)cc1`, the Ratio IC50 in the data set listed under Homo sapiens [4] is 6; in the data set filed under Homo sapiens [5] it was below 5. Moreover, the “inhibition (INH)” value in data set [8] is “Active”. Moreover, the results for the IC50 in [1], in [2] and in [3] were 2.8 µM, 10 µM and 18.9 µM, respectively.

Take `N=C(N)Nc1cccc(Cl)c1`: the figures for the Ratio IC50 in the data set listed under Homo sapiens [4] and in the data set listed under Homo sapiens [5] were 8 and below 5, respectively.

With `N=C(N)Nc1ccccc1` [PHENYLGUANIDINE], the Ratio IC50 in the data set filed under Homo sapiens [4] and in the data set filed under Homo sapiens [5] was below 5 each time. Moreover, the figures for the IC50 in data set [1], in [2] and in [3] were 99.8 µM, 41.1 µM and 89 µM, respectively.

Compound `N=C(N)N` [GUANIDINE] gave an IC50 in data set [9] of 2.2 to 6.2 mM.

Consider `NC(N)=Nc1ccc(I)cc1`, for which the Ratio IC50 in the data set listed under Homo sapiens [4] and in the data set filed under Homo sapiens [5] was below 5 in each case. The IC50 amounted to 1.5 µM in [1], 2.4 µM in data set [2] and 4.4 µM in data set [3].

As a reminder, the IC50 is the point on the concentration scale where inhibition reaches its midpoint.
